A short description of test [1]: inhibitors of TNFa-induced NFkB p65 translocation, primary screen, imaging, HUVEC, MLSMR starter and 10KST1 sets (AID 438).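 Also: compound added about 3h40 before a 20 min TNFalpha stimulation.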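 As to inhibition: signal is the nuclear over cytoplasmic p65 intensity ratio per well.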 The note with it: HUVEC TNFa-induced p65 nuclear translocation; cell count: measured here: nuclei count (cytotoxicity indicator), at 2.08 µM; inhibition: at 2 µM, stronger effect = higher value, 0% TNFa-plus-vehicle, 100% no-TNFa wells.
Test [2] can be described thus: inhibitors of mutant huntingtin aggregation, primary screen, imaging, exon1htt(103Q)mCFP cells, high-content imaging (AID 483;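 active = visual image review flags a hit and inhibition of aggregation exceeds 20%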;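 also: compound exposure lasted 3 days before fixation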;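 as to nuclei count: percent of the per-plate median nuclei count of sample wells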). The note with it: exon1htt(103Q)mCFP cell line, aggregate imaging, at 2 µM; inhibition of aggregation: stronger effect = higher value; nuclei count: measured here: cell count, toxicity.
Test [3] in a line: inhibitors of E-selectin induction by TNFa, primary screen, imaging, HUVEC, immunofluorescence, MLSMR starter and 10KST1 sets (AID 487;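 active = visually confirmed hit in the image check and inhibition above 20%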;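 as to inhibition: signal is fraction of cell area covered by stained E-selectin grains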;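 as to nuclei count: 100% = median nuclei count of all wells on the same plate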). Conditions: HUVEC TNFalpha-induced E-selectin immunofluorescence imaging, at 2 µM; inhibition: stronger effect = higher value; nuclei count: measured here: cell number, toxicity.
Test [4] concerns the target Voltage-gated potassium channel subunit beta-2 (Rattus norvegicus) (UniProt P62483). As to the kind of experiment: KvBeta enzyme negative modulators, primary screen, biochemical, NADPH fluorescence (AID 622;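 active = fluorescence slope higher than the sample average by over 3 SD, cut at about -0.22 in these data, passing the limit was not always enough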;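 also: slope of raw intensity against log time taken from 70 to 1610 s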). Conditions: recombinant KvBeta, 4-cyanobenzaldehyde reduction, at 10 µM, stronger effect = higher value.
The target is the same in test [5]. As to the kind of experiment: KvBeta positive modulators, primary screen, biochemical, NADPH fluorescence (AID 623;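 active = NADPH fluorescence slope more negative than the mean of all samples by about 3 SD, 99.7% confidence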;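 also: fluorescence intensity change per second fitted from 20 to 320 s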). The note with it: Recombinant KvBeta, NADPH fluorescence decrease slope, 10 min; at 10 µM; stronger effect = lower value.
Test [6] has as its target Muscarinic acetylcholine receptor M4 (Homo sapiens) (UniProt P08173). As to the kind of experiment: compounds altering M4/GIRK thallium flux, either direction, primary screen, M4 allosteric agonist project, cell-based, HEK293 M4/GIRK, BTC-AM (AID 625;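 active = fluorescence slope after compound addition differing from the mean of all tested samples at 99.7% confidence, mostly higher but some lower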;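 also: thallium influx through GIRK channels coupled to M4 in HEK293 cells with BTC-AM dye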). The note with it: at 10 µM, actives lie on both sides. An outline of the steps:
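Material – HEK293 cells with M4 receptor and GIRK channels · Buffer or medium – pH 7.3 thallium assay buffer · Doses – one dose, 10 µM final · Timing – cells overnight at 37 °C, BTC-AM loading 1 h, reads 2 min total · Measured by – kinetic fluorescence with BTC-AM dye · Controls – carbachol and DMSO controls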

The nature of test [7]: inhibitors of Sendai virus-induced IRF3 signaling, primary screen, TLR/RLR signaling modifier project, cell-based, Sendai virus stimulus, luciferase, 10K MLSCN set (AID 602276;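 active = inhibition at or above 50% at 10 µM; inactive = inhibition below 50%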;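 also: firefly luciferase from ISG56 promoter only with Renilla not read in this screen; 0% = Sendai virus plus DMSO and 100% = medium plus DMSO without virus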). Conditions: HEK293 RL24 IRF3 luciferase reporter, at 10 µM, stronger effect = higher value. In general terms: Reporter assays use an easily measured gene product as a stand-in for the process of interest.
The nature of test [8]: inhibitors of poly I:C-induced TLR3 signaling, primary screen, cell-based, poly I:C stimulus, luciferase, 10K MLSCN set (AID 602277;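 active = inhibition of the reporter signal at or above 50%; inactive = inhibition below 50%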). Conditions: HEK293-TLR3 RL24 IRF3 luciferase reporter, at 10 µM, stronger effect = higher value.

Calls of active or inactive are those of the source.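 The calls were made as follows, unless noted: active = inhibition above 20% together with a positive visual image hit; inconclusive = visual image hit but inhibition not above 20%; inactive = no visual image hit.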

Chain of Voltage-gated potassium channel subunit beta-2 (Rattus norvegicus) (P62483 whole entry, looked up): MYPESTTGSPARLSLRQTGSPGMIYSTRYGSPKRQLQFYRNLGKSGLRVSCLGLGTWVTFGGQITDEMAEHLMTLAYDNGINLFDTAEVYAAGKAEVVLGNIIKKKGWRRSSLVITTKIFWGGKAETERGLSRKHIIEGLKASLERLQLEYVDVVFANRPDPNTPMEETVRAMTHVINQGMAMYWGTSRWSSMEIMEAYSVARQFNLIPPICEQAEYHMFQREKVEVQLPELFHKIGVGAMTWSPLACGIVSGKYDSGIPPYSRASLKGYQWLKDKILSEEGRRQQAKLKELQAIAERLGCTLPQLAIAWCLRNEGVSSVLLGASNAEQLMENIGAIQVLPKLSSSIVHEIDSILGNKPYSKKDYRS
Chain of Muscarinic acetylcholine receptor M4 (Homo sapiens) (P08173 whole entry, looked up): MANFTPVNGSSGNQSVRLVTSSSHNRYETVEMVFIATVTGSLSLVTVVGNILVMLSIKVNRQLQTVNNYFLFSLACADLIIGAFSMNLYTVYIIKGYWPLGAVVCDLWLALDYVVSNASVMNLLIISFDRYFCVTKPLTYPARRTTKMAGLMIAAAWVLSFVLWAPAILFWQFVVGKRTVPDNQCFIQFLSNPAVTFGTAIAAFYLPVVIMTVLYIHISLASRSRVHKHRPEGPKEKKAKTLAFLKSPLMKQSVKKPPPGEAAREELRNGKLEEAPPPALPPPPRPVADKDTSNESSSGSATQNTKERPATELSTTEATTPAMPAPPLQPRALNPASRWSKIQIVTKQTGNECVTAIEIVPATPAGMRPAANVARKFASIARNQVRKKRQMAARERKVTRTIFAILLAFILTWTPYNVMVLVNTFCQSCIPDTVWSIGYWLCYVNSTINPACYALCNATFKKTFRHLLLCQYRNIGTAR

By inhibition is commonly meant the drop in the measured response relative to a control, in per cent. In the case of `Cc1ccc(NC(=O)C2CCCNC2=O)nc1` (centres undefined), the cell count in test [1] is 265. The inhibition was -2.2% (inactive) in test [1], -48.5% (inactive) in test [3], 2.07% (inactive) in test [7] and -1.11% (inactive) in test [8]. In test [2], the inhibition of aggregation was 5.8% (inactive). In addition, the nuclei count in test [2] is 86.6%; in test [3], 82.2%. Further, the fluorescence slope is -0.448 (inactive) in test [4] and 0.00534 (inactive) in test [6]. For the same molecule, in test [5], the NADPH fluorescence slope was -4.9e-05 (inactive).

For `Cc1nc2ccc(NC(=O)N3CCOCC3)cc2s1`, the cell count in test [1] was found to be 416. Besides, the inhibition was 0.5% (inactive) in test [1], -51% (inactive) in test [3], 10.7% (inactive) in test [7] and 8.12% (inactive) in test [8]. In test [2], the inhibition of aggregation was -0.3% (inactive). Also, the nuclei count is 96.2% in test [2] and 109% in test [3]. Also, the figures for the fluorescence slope in test [4] and in test [6] were -0.497 (inactive) and 0.00618 (inactive), respectively. Further, the NADPH fluorescence slope in test [5] is 8.6e-06 (inactive).

For the molecule `CCC(C)(C)n1nnnc1C(c1ccccc1OC)N1CCSCC1` (centres undefined), in test [1], the cell count is 252. The inhibition in test [1] is -16.3% (inactive); in test [3], 32.4% (inactive); in test [7], 6.1% (inactive); in test [8], 23.7% (inactive). In addition, in test [2], the inhibition of aggregation is 6.6% (inactive). Moreover, the nuclei count worked out at 106% in test [2] and 53.7% in test [3]. In addition, the values for the fluorescence slope in test [4] and in test [6] were -0.555 (inactive) and 0.00476 (inactive), respectively. Further, the NADPH fluorescence slope in test [5] is -4.3e-05 (inactive).

For `COc1cc2c(OC)cccc2cc1C(=O)O`, in test [1], the cell count came out at 383. Also, the inhibition in test [1] is -1.9% (inactive); in test [3] it was -12.2% (inactive); in test [7], 18.2% (inactive); in test [8], 8.81% (inactive). The inhibition of aggregation in test [2] was -13.5% (inactive). Besides, the nuclei count is 102% in test [2] and 92.7% in test [3]. Besides, the fluorescence slope in test [4] was -0.429 (inactive); in test [6], 0.0045 (inactive). The NADPH fluorescence slope in test [5] is -5.9e-06 (inactive).

In the case of `Cc1cc(=O)[nH]c2c1cnn2Cc1ccccc1`, in test [1], the cell count was 270. Moreover, the inhibition in test [1] was 3.9% (inactive); in test [3] it was -37.7% (inactive); in test [7], 13.7% (inactive); in test [8], 15.7% (inactive). The inhibition of aggregation in test [2] was 13.6% (inactive). Besides, the nuclei count in test [2] came out at 79.2%; in test [3] it was 104%. Moreover, the fluorescence slope is -0.483 (inactive) in test [4] and 0.00447 (inactive) in test [6]. Also, the NADPH fluorescence slope in test [5] was -6.1e-05 (inactive).

Regarding `Cc1ccc(NC(=O)N2CCC(c3nc4c(nnn4Cc4cccc(Cl)c4)c(=O)[nH]3)CC2)cc1`, in test [1], the cell count worked out at 811. In addition, the inhibition in test [1] was -4.8% (inactive); in test [3] it was -3.8% (inactive); in test [7], 8.55% (inactive); in test [8] it was 21.7% (inactive). Also, the inhibition of aggregation in test [2] is -2.1% (inactive). The nuclei count in test [2] was 55.6%; in test [3], 124%. Besides, the values for the fluorescence slope in test [4] and in test [6] were -0.569 (inactive) and 0.00576 (inactive), respectively. In test [5], the NADPH fluorescence slope was -7.6e-06 (inactive).

As for `CC(=O)Nc1ccc(S(=O)(=O)n2cnc(C)c2)cc1`, the cell count in test [1] was found to be 697. Moreover, the inhibition is -10.2% (inactive) in test [1], -26.8% (inactive) in test [3], -6.5% (inactive) in test [7] and -8.68% (inactive) in test [8]. Moreover, the inhibition of aggregation in test [2] was -20.6% (inactive). Further, the nuclei count in test [2] stood at 99.8%; in test [3], 118%. Further, the fluorescence slope in test [4] was -0.584 (inactive); in test [6] it was 0.0072 (inactive). For the same molecule, the NADPH fluorescence slope in test [5] was 4.1e-05 (inactive).

Consider `CCn1c(=O)cc(SCC(=O)NCC2CCCO2)c2ccccc21` (centres undefined), for which the cell count in test [1] is 404. Also, the inhibition in test [1] was -4.9% (inactive); in test [3], 32.5% (inactive); in test [7] it was 18.5% (inactive); in test [8] it was 34.6% (inactive). The inhibition of aggregation in test [2] was 0% (inactive). Moreover, the values for the nuclei count in test [2] and in test [3] were 97.1% and 103%, respectively. Moreover, the fluorescence slope in test [4] was -0.568 (inactive); in test [6], 0.00498 (inactive). Further, in test [5], the NADPH fluorescence slope was -1.6e-05 (inactive).

On to `Cc1[nH]c(=O)[nH]c(=O)c1S(=O)(=O)Nc1ccc(Oc2ccccc2)cc1`, for which the cell count in test [1] was determined as 638. Also, the inhibition in test [1] was -3.2% (inactive); in test [3], -25.8% (inactive); in test [7] it was 19.8% (inactive); in test [8], 24.8% (inactive). Moreover, in test [2], the inhibition of aggregation is -7.6% (inactive). Moreover, the nuclei count is 117% in test [2] and 107% in test [3]. The figures for the fluorescence slope in test [4] and in test [6] were -0.574 (inactive) and 0.00503 (inactive), respectively. In addition, in test [5], the NADPH fluorescence slope was -2.9e-05 (inactive).

`CN(c1ccccc1)S(=O)(=O)c1cc(C(=O)N2CCN(c3ccccn3)CC2)ccc1Cl`: in test [1], the cell count is 628. In addition, the inhibition in test [1] was 2.4% (inactive); in test [3], -52.9% (inactive); in test [7], 15.7% (inactive); in test [8], 13.1% (inactive). Also, the inhibition of aggregation in test [2] is -6.5% (inactive). The nuclei count turned out to be 134% in test [2] and 108% in test [3]. Further, the results for the fluorescence slope in test [4] and in test [6] were -0.475 (inactive) and 0.00416 (inactive), respectively. Also, in test [5], the NADPH fluorescence slope was -6e-05 (inactive).

Consider `O=S(=O)(NCCc1ccccc1F)c1cccc(S(=O)(=O)N2CCOCC2)c1`, for which the cell count in test [1] amounted to 434. In addition, the inhibition was 5.7% (inactive) in test [1], -14.8% (inactive) in test [3], 9.49% (inactive) in test [7] and 13% (inactive) in test [8]. Also, the inhibition of aggregation in test [2] was 6.4% (inactive). Besides, the nuclei count in test [2] was 105%; in test [3] it was 110%. The figures for the fluorescence slope in test [4] and in test [6] were -0.584 (inactive) and 0.00428 (inactive), respectively. For the same molecule, in test [5], the NADPH fluorescence slope is 1.5e-06 (inactive).

As to `c1ccc(-c2cc3c(nn2)CCc2nonc2-3)cc1`, the cell count in test [1] was 339. For the same molecule, the inhibition in test [1] was 2.4% (inactive); in test [3] it was -9.2% (inactive); in test [7] it was -15.2% (inactive); in test [8] it was -31.9% (inactive). Besides, the inhibition of aggregation in test [2] is 19.1% (inactive). For the same molecule, the nuclei count worked out at 100% in test [2] and 111% in test [3]. Also, the fluorescence slope in test [4] was -0.543 (inactive); in test [6], 0.00417 (inactive). Besides, in test [5], the NADPH fluorescence slope is -0.00017 (inactive).

Consider `Cc1nnc(NC(=O)Nc2cccc(Cl)c2)s1`, for which, in test [1], the cell count is 481. Also, the inhibition in test [1] is -9.3% (inactive); in test [3] it was 9.5% (inactive); in test [7], -25% (inactive); in test [8], -88.8% (inactive). The inhibition of aggregation in test [2] is -4.3% (inactive). The values for the nuclei count in test [2] and in test [3] were 66.7% and 114%, respectively. Also, the fluorescence slope in test [4] was -0.574 (inactive); in test [6], 0.00561 (inactive). For the same molecule, the NADPH fluorescence slope in test [5] was -1.8e-05 (inactive).

On to `CCCCn1cnc2c(cnn2-c2ccc(Cl)cc2)c1=O`, for which the cell count in test [1] was 342. Further, the inhibition is -16.3% (inactive) in test [1], -72% (inactive) in test [3], -48.5% (inactive) in test [7] and -141% (inactive) in test [8]. The inhibition of aggregation in test [2] is -4.9% (inactive). Also, the nuclei count in test [2] came to 102%; in test [3] it was 103%. Also, the results for the fluorescence slope in test [4] and in test [6] were -0.531 (inactive) and 0.00515 (inactive), respectively. Further, the NADPH fluorescence slope in test [5] is -2.1e-05 (inactive).
